Measured values published in ChEMBL document CHEMBL2146375, “Synthesis and evaluation of indole-containing 3,5-diarylisoxazoles as potential pro-apoptotic antitumour agents” (Eur J Med Chem, 2012).

Legend:
[1] = Cytotoxicity against human COLO320 cells assessed as cell viability after 72 hrs by WST-1 assay; assay type: functional, cell-based; details: COLO 320, 72 h
Summary of the method: (§1)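 Cells grown in DMEM with L-glutamine (2 mM), 10% foetal bovine serum, 2.5% horse serum and penicillin/streptomycin at 37 °C under 5% CO₂. Seeded at 2 × 10³ cells/well and exposed to compound for 72 h, with DMSO ≤0.2% final. WST-1 added, absorbance read at 450 nm, and % reduction vs control calculated. IC₅₀ and Emax from nonlinear least-squares curve fit. Mean ± SEM, n = 3.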

Calu-3 [2] = experiment: Cytotoxicity against human Calu3 cells assessed as cell viability after 72 hrs by WST-1 assay; assay type: functional, cell-based; details: Calu-3, 72 h; summary of the method: as §1
[3] = Cytotoxicity against human BSMC cells assessed as cell viability at 20 uM after 72 hrs by WST-1 assay; assay type: cell-based
Summary of the method: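 Normal human bronchial smooth muscle cells grown in DMEM with 10% FBS and exposed to compound for 72 h. Viability compared with untreated control.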

COLO 320 = experiment: Induction of apoptosis in human COLO320 cells assessed as induction of caspase-3/7 at 20 uM after 4 hrs by spectrofluorimetry relative to control; assay type: functional; details: in the assay text read “at 10 uM” for “at 20 uM”
Summary of the method: (§2)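 Cells seeded at 7 × 10³/well and treated with compound for 4 h. Apo-ONE homogeneous caspase-3/7 substrate then added. Fluorescence read at excitation 485 nm and emission 530 nm. Result given as the ratio of treated-cell signal to vehicle-only cells.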

Calu-3 [4] = experiment: Induction of apoptosis in human Calu3 cells assessed as induction of caspase-3/7 at 10 uM after 4 hrs by spectrofluorimetry relative to control; assay type: functional; details: in the assay text read “at 20 uM” for “at 10 uM”; summary of the method: as §2

Q: With `COc1ccc(-c2cc(-c3cc4ccccc4n3C)no2)cc1` as the compound, how does the IC50 [1] read?
A: Its IC50 is over 100 µM.

Q: What about the IC50 (Calu-3 [2]) of the same compound?
A: The IC50 was over 100 µM.

Q: Which IC50 [1] does the source give for `COc1cccc(-c2cc(-c3cc4ccccc4n3C)no2)c1` here?
A: Its IC50 is 69.5 µM.

Q: And the IC50 (Calu-3 [2])?
A: Its IC50 is 17.3 µM.

Q: What does the source list for `COc1cccc(-c2cc(-c3cc4ccccc4[nH]3)no2)c1`?
A: IC50 [1]: > 100 µM; IC50 (Calu-3 [2]): > 100 µM

Q: Which results are given for `Cn1c(-c2cc(-c3ccc(F)cc3)no2)cc2ccccc21`?
A: IC50 [1]: > 100 µM; IC50 (Calu-3 [2]): > 100 µM

Q: For `COc1ccc(-c2cc(-c3ccc4[nH]ccc4c3)on2)cc1`, which IC50 [1] is on record?
A: The IC50 was 13.5 µM.

Q: And the IC50 (Calu-3 [2])?
A: Its IC50 is 22.5 µM.

Q: And the Activity [3]?
A: Its Activity is “Non-toxic”.

Q: What about the “fold change (FC)” value (COLO 320) of the same compound?
A: The value was 2.18.

Q: And the “fold change (FC)” value (Calu-3 [4])?
A: Its value is 2.44.

Q: For `Fc1ccc(-c2cc(-c3ccc4[nH]ccc4c3)on2)cc1`, which IC50 [1] is on record?
A: Its IC50 is 13.9 µM.

Q: And the IC50 (Calu-3 [2])?
A: Its IC50 is 16.8 µM.

Q: And the Activity [3]?
A: The Activity was “Toxic”.

Q: And the “fold change (FC)” value (COLO 320)?
A: Its value is 1.81.

Q: And the “fold change (FC)” value (Calu-3 [4])?
A: Its value is 1.94.

Q: For `COc1ccc(-c2cc(-c3cc4ccccc4n3C)on2)cc1`, which IC50 [1] is on record?
A: Its IC50 is over 100 µM.

Q: What about the IC50 (Calu-3 [2]) of the same compound?
A: The IC50 was over 100 µM.

Q: Which IC50 [1] does the source give for `COc1ccc2[nH]c(-c3cc(-c4cccc(F)c4)no3)cc2c1` here?
A: The IC50 was over 100 µM.

Q: What about the IC50 (Calu-3 [2]) of the same compound?
A: Its IC50 is 97.9 µM.

Q: Which IC50 [1] does the source give for `COC(=O)c1ccc(-c2cc(-c3ccc4[nH]ccc4c3)on2)cc1` here?
A: Its IC50 is over 100 µM.

Q: And the IC50 (Calu-3 [2])?
A: Its IC50 is over 100 µM.

Q: For `COc1ccc(-c2cc(-c3c(Cl)c4ccccc4n3C)no2)cc1`, which IC50 [1] is on record?
A: Its IC50 is 78.1 µM.

Q: What about the IC50 (Calu-3 [2]) of the same compound?
A: The IC50 was 60.9 µM.

Q: Which results are given for `Cn1c(-c2cc(-c3cccc(F)c3)on2)cc2ccccc21`?
A: IC50 [1]: > 100 µM; IC50 (Calu-3 [2]): > 100 µM

Q: What does the source list for `COc1cccc(-c2cc(-c3cc4cc(OC)ccc4[nH]3)no2)c1`?
A: IC50 [1]: > 100 µM; IC50 (Calu-3 [2]): > 100 µM

Q: What does the source list for `COc1cc(-c2cc(-c3ccc4[nH]ccc4c3)on2)cc(OC)c1OC`?
A: IC50 [1]: 9 µM; IC50 (Calu-3 [2]): 13.3 µM; Activity [3]: Non-toxic; fold change (FC) (COLO 320): 2.38; fold change (FC) (Calu-3 [4]): 3.39

Q: What does the source list for `COc1ccc2[nH]c(-c3cc(-c4cccc(F)c4)on3)cc2c1`?
A: IC50 [1]: > 100 µM; IC50 (Calu-3 [2]): > 100 µM

Q: Which IC50 [1] does the source give for `COc1ccc(-c2cc(-c3cc4ccccc4[nH]3)no2)cc1` here?
A: Its IC50 is over 100 µM.

Q: What about the IC50 (Calu-3 [2]) of the same compound?
A: Its IC50 is over 100 µM.

Q: Which IC50 [1] does the source give for `O=c1[nH]cc(F)c(=O)[nH]1` [FLUOROURACIL] here?
A: The IC50 was 12.5 µM.

Q: What does the source list for `Cn1c(-c2cc(-c3ccc(C(F)(F)F)cc3)on2)c(Cl)c2ccccc21`?
A: IC50 [1]: > 100 µM; IC50 (Calu-3 [2]): > 100 µM

Q: With `COc1cccc(-c2cc(-c3cc4ccccc4n3C)on2)c1` as the compound, how does the IC50 [1] read?
A: The IC50 was over 100 µM.

Q: What about the IC50 (Calu-3 [2]) of the same compound?
A: Its IC50 is over 100 µM.

Q: With `O=[N+]([O-])c1ccc(-c2cc(-c3ccc4[nH]ccc4c3)on2)cc1` as the compound, how does the IC50 [1] read?
A: The IC50 was 14 µM.

Q: What about the IC50 (Calu-3 [2]) of the same compound?
A: The IC50 was 25.8 µM.

Q: And the Activity [3]?
A: The Activity was “Toxic”.

Q: And the “fold change (FC)” value (COLO 320)?
A: The value was 3.76.

Q: And the “fold change (FC)” value (Calu-3 [4])?
A: Its value is 2.84.
